# Bioassay records deposited in PubChem BioAssay by several laboratories.
# This is a sample that favours compounds with a hit; in the whole collection about 0.79% have one here.
# Rin1-Abl PPI inh: inhibitors of Rin1-Abl protein binding, primary screen, biochemical, TR-FRET | Tyrosine-protein kinase ABL1 (Homo sapiens) + Ras and Rab interactor 1 (Homo sapiens), … | inhibition, % at 7.35 µM | 360,000 compounds, 0.4% hits | AID 588664, 2011; in the data active = inhibition above about 5%, passing the limit was not always enough
# PKA-R1A act: activators of PKA-R1A holoenzyme, primary screen, biochemical, fluorescence polarization, Cy5-IP20, bovine R1A, mouse PKAc; cAMP-dependent protein kinase type I-alpha regulatory subunit (Bos taurus) + …; PKA-R1A dissociation; scaled: DMSO 0%, 113 µM cGMP 100%; activation, % at 11.4 µM; 340,000 compounds, 0.083% hits;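 active = percent activation above the mean of all tested compounds plus 3 SD, cut at about 19% in these data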;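 also: higher means more PKAc released from R1A so a rise in polarization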
# UCH37 inh: inhibitors of human UCH37 deubiquitinase, primary screen, biochemical, Ub-AMC cleavage, fluorescence | Ubiquitin carboxyl-terminal hydrolase isozyme L5 (Homo sapiens), Q9Y5K5 | purified proteasome/UCH37 | inhibition, % (no concentration beside the values) | 330,000 compounds, 0.33% hits;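 active = mean inhibition over replicate wells above about 20%, limit read from the data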;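 also: 0% = compound-free wells with enzyme and 100% = wells lacking proteasome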
# Target sequence (Q9Y5K5 whole entry, looked up): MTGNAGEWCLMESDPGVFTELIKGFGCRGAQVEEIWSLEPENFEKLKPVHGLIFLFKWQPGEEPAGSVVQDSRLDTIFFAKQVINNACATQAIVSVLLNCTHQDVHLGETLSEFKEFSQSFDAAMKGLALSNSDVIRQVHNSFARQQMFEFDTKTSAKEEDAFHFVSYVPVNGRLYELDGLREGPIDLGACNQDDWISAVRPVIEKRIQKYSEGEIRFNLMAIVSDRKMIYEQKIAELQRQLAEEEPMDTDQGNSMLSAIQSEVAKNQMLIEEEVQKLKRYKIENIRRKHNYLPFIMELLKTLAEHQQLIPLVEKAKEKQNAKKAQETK
#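 Schedule: 30 min plus 25 min, room temperature / Material: human UCH37 within purified proteasomes / Technique: AMC fluorescence intensity at 355/460 nm / Buffer or medium: pH 7.4 Tris-HCl (50 mM) with ovalbumin, ATP-MgCl2, DTT / Controls: wells without proteasome as full block, compound-free enzyme plus substrate as uninhibited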
# PKA-R2B act: activators of PKA-R2B holoenzyme, primary screen, biochemical, fluorescence polarization, Cy5-IP20, human. cAMP-dependent protein kinase catalytic subunit beta (Homo sapiens) + cAMP-dependent …. PKA-R2B holoenzyme dissociation; R2B truncated from residue 108, S112A mutant; 0% DMSO only, 100% 113 µM cGMP. activation, % at 11.4 µM. 340,000 compounds, 0.079% hits. AID 504700, 2011;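 active = activation above a cutoff set at the mean over all compounds plus 3 SD, cut at about 18% in these data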;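 also: higher means more holoenzyme dissociation and a rise in polarization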
# R1A FP artifact: FP signal interference without PKA proteins, confirmation, artefact control for PKA-R1A activator project, biochemical, fluorescence polarization, triplicate. shares compounds with PKA-R1A act. Cy5-IP20 peptide alone, fluorescence polarization artifact counterscreen. activation, % at 11.4 µM. 280 compounds, 7% hits;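 active = mean activation over triplicate runs exceeds the adjusted cutoff derived for the parent primary screen, cut at about 19% in these data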;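 also: no PKA protein present so any polarization rise reflects compound interference; 0% = tracer peptide mix alone and 100% = mix with added PKA catalytic subunit; higher means stronger polarization artifact and likely false positive in parent screen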
# PKA-R1A confirm: activators of PKA-R1A holoenzyme, confirmation, biochemical, fluorescence polarization, Cy5-IP20, triplicate; shares compounds with PKA-R1A act; PKA-R1A holoenzyme dissociation; activation, % at 11.4 µM; 280 compounds, 9% hits; AID 504800, 2011;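 active = mean activation over replicate wells exceeds the adjusted hit threshold taken from the earlier primary screen, cut at about 20% in these data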;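 also: 0% = holoenzyme mix with DMSO only and 100% = cGMP-activated control wells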
# Target sequence (P00514 whole entry, looked up): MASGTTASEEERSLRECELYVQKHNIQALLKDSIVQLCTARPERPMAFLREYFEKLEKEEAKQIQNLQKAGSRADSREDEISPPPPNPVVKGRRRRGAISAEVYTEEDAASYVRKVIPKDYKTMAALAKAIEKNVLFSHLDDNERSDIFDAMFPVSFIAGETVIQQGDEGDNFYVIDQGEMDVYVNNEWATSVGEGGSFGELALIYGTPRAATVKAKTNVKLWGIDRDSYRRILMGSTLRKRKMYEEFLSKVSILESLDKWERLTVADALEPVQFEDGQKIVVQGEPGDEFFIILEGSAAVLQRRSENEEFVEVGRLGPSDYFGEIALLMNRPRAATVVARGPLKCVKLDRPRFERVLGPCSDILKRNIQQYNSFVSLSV
# * = called active by the depositor; . = no result shown.
SMILES,Rin1-Abl PPI inh,PKA-R1A act,UCH37 inh,PKA-R2B act,R1A FP artifact,PKA-R1A confirm
CN(C)c1ccc(NC(=O)CSc2nc3ccccc3c(=O)n2CC2CCCO2)cc1 (stereo not given),-0.4,2.7,1.4,-5.3,.,.
OCCNc1ncnc2c1sc1nc(N3CCOCC3)c3c(c12)CCC3,4.5,-7.0,-36.2,3.4,.,.
Cn1c(SCC(=O)Nc2nnc(-c3ccccc3)o2)nnc1C1CC1,4.6,19.1*,1.6,2.1,1.8,0.8
CCCCNC(=O)CCn1c(=O)c2ccccc2n(Cc2ccc(F)cc2)c1=O,-2.9,22.4*,2.9,10.9,-0.5,-2.7
COc1ccccc1N1CCN(C(=O)c2cc(S(=O)(=O)N3CCOCC3)ccc2C)CC1,-1.8,18.7*,-1.2,-0.5,-1.6,0.1
CCOc1ccc(N=Cc2ccc([N+](=O)[O-])cc2)c(O)c1,-13.6,21.5*,.,-8.9,1.0,4.9
NC(=O)NC1(C(=O)O)CCCC1,4.1,-4.7,3.2,3.9,.,.
COc1ccc(CCNC(=O)Cn2cnc3sc(C)c(-c4ccc(F)cc4)c3c2=O)cc1OC,0.0,18.9*,5.9,-0.9,2.2,4.7
CC1=CC(=O)C(C(C)C)=C/C1=N\OC(=O)c1cccc2nc(C)oc12,0.6,19.1*,.,-0.9,2.4,2.0
O=C(O)c1ccc(-n2cccn2)c([N+](=O)[O-])c1,-0.2,20.3*,2.5,-0.3,-0.4,2.0
COc1ccccc1-c1csc(NC(=O)c2cc(-c3cccs3)nc3ccccc23)n1,-4.5,23.0*,-13.9,-8.3,-0.5,2.9
Cc1coc2c(C)c3oc(=O)c(CCC(=O)NCc4ccccn4)c(C)c3cc12,-1.1,19.7*,-28.4,-10.0,2.0,1.3
Cn1c(=O)c2nnn(/N=C(\c3ccccc3)C3CC3)c2n(C)c1=O,-4.6,1.2,.,11.8,.,.
CC(=O)Nc1ccc2c(c1)C(=Nc1ccc(C)cc1)c1ccccc1-2,-9.0,3.4,-0.3,-10.8,.,.
COc1ccc(C(=O)c2ccccc2CN2C(=O)c3ccccc3C2=O)cc1,1.0,-3.8,.,-1.0,.,.
Cc1ccc([C@@H]2[C@@H]3C(=O)N(c4ccccc4)C(=O)[C@@H]3[C@]3(C)C(=O)N(CC4CC4)CC(=O)N23)o1,1.5,-5.0,1.6,-10.5,.,.
O=C(c1ccccc1)c1ccc(N2CCOCC2)cc1,-1.0,-5.0,.,-6.6,.,.
COc1ccc(NC(=O)Cn2c(=O)oc3cc(Cl)ccc32)c(OC)c1,4.8,0.2,7.3,4.5,.,.
Cc1sc(NC(=O)C2CCCCC2C(=O)O)c(C(N)=O)c1-c1ccccc1 (stereo not given),-0.9,18.6*,1.8,5.0,3.4,0.7
Cc1cc(C)n2nc(SCC(=O)c3ccc[nH]3)nc2n1,-0.4,21.5*,5.1,-2.2,5.1,2.1
COC(=O)C1=C(C(=O)OC)C2C=CC1C1C(OC(C)=O)C(OC(C)=O)C21 (stereo not given),-2.3,15.8,.,-3.3,.,.
COc1ccc(NC(=O)Cn2nnc(-c3ccccc3NC(=O)c3ccco3)n2)cc1,-4.3,19.9*,2.3,7.5,2.2,6.4
CNC(=O)COC(=O)c1ccc(OCC(=O)Nc2ccccc2OC)c(OC)c1,2.9,22.1*,3.3,1.3,-2.7,1.4
O=C(Nc1cccc(Cl)c1)Nc1nnc(-c2ccncc2)s1,-3.6,21.9*,-10.0,6.8,25.7*,26.3*
NC(=O)CSc1nc2ccccc2n1Cc1ccccc1,-0.2,21.2*,2.8,-3.2,2.2,-1.4
SMILES,Rin1-Abl PPI inh,PKA-R1A act,UCH37 inh,PKA-R2B act,R1A FP artifact,PKA-R1A confirm
C#CCOCCOCCOCCNc1nc(N2CCN(C(=O)[C@H]([C@@H](C)CC)n3cc([C@@H](N)CC(C)C)nn3)CC2)nc(N2CCN(C(=O)[C@H](CCCCN)n3cc([C@@H](N)CO)nn3)CC2)n1,1.0,20.4*,4.1,0.2,4.6,0.6
COc1ccc(OC)c(-c2oc3ccccc3c(=O)c2O)c1,-3.6,-0.5,-0.6,-8.1,.,.
O=C(NCc1nc2ccccc2[nH]1)C1=C[C@H](c2ccc(C(F)(F)F)cc2)C[C@H](OCc2ccc(CO)cc2)O1,2.1,20.5*,4.6,13.7,29.0*,18.0
Cc1ccc(C(C(=O)NCCc2ccccc2)N(C(=O)c2csnn2)C2CC2)cc1 (stereo not given),-1.8,11.4,6.6,5.5,.,.
O=C(Nc1nc(OCC(F)(F)F)cnc1/C=C\c1ccccc1)c1ccsc1,1.3,.,.,.,.,.
CCOC(=O)c1c(NC(=O)CCC(=O)O)sc2c1CCCCC2,-1.6,19.6*,5.5,0.5,3.1,9.0
O=C(O)c1cccc(-c2ccc(/C=c3/sc4nc5ccccc5n4c3=O)o2)c1,-0.8,-10.2,.,-8.0,.,.
CCOC(=O)c1c(NC(=O)c2c(C(=O)O)cccc2[N+](=O)[O-])sc2c1CCCC2,2.5,18.8*,10.1,-8.2,3.6,1.4
COCCCNC(=O)CCn1c(=O)c2ccccc2n(Cc2cccc([N+](=O)[O-])c2)c1=O,-0.8,-9.9,5.8,-5.6,.,.
CC(C)N(CC(=O)Nc1ccc(Cl)cc1C(F)(F)F)C(=O)CCl,1.5,19.5*,1.0,-2.8,4.8,2.3
CCCNC(=O)OC[C@H]1O[C@H](CCON=CC[C@@H]2C=C[C@H](OC(C)=O)[C@@H](COC(C)=O)O2)C=C[C@@H]1Oc1ccc(OC)cc1,.,.,5.1,.,.,.
CN(CCOc1ccc(Cl)cc1)C(=O)c1ccccc1SCC(=O)N1CCCC1,-2.8,20.6*,3.1,7.8,7.8,1.9
Cc1nc2cc(-c3ccc(Cl)cc3)nn2c(C)c1CCC(=O)NCc1ccco1,-1.9,25.2*,-161.0,9.9,0.8,-1.6
Cc1ccc(F)c([C@H]2[C@@H]3C=CCC[C@@]3(C)C(=O)N2Cc2ccccc2)c1,1.2,-9.5,4.1,4.2,.,.
Brc1ccccc1CN1CCC(N2CCCCC2)CC1,-0.5,20.6*,2.3,9.5,4.6,5.9
CCOC(=O)c1c(NC(=O)c2cccc([N+](=O)[O-])c2C(=O)O)sc2c1CCCC2,0.1,-4.1,7.4,3.2,.,.
